Reference: ChEMBL document CHEMBL4004830 (J Med Chem, 2017)
Blank lines part the entries; values can stand above or below the compound they belong to. The source made the active and inactive calls. No cut-off for these calls is given here.

How the values were obtained:
[1] = target: Vascular endothelial growth factor receptor 3 (Homo sapiens) (UniProt P35916); assay: Inhibition of recombinant human N-terminal GST-tagged Flt4 (800 to end amino acid residues) expressed in baculovirus infected Sf21 insect cells assessed as residual activity at 10 uM; values are per cent of control
MV4-11 [2] = assay: Cell cycle arrest in human MV4-11 cells assessed as accumulation at G2/M phase at 0.04 uM after 24 hrs by propidium iodide staining based flow cytometry (reference value: 17.94%); assay type: functional
CDK2/Cyclin A2 = CDK2/Cyclin A2 (Homo sapiens, UniProt P24941); assay: Inhibition of CDK2/cyclin A (unknown origin) in presence of [gamma-33P]-ATP […]; assay type: protein-complex assay; settings: read-out: Ki(app)
MV4-11 [3] = assay: Cell cycle arrest in human MV4-11 cells assessed as accumulation at sub-G1 phase at 0.04 uM after 24 hrs by propidium iodide staining based flow cytometry (reference value: 1.99%); assay type: functional
MDA-MB-453 = assay: Growth inhibition of human MDA-MB-453 cells after 72 hrs by MTT assay; assay type: functional; settings: MDA-MB-453, 72 h
In short: (§1)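 72 h antiproliferation assay, resazurin read-out for MV4-11 and MTT read-out for MDA-MB-453; values from at least two replicates.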

MV4-11 [4] = assay: Growth inhibition of human MV4-11 cells after 72 hrs by resazurin assay; assay type: functional; settings: MV4-11, 72 h
In short: as §1

MV4-11 [5] = assay: Cell cycle arrest in human MV4-11 cells assessed as accumulation at G2/M phase at 0.40 uM after 24 hrs by propidium iodide staining based flow cytometry (reference value: 17.94%); assay type: functional
[6] = target: Serine/threonine-protein kinase pim-1 (Homo sapiens) (UniProt P11309); assay: Inhibition of recombinant full-length human N-terminal GST-tagged Pim-1 expressed in Escherichia coli assessed as residual activity at 10 uM; values are per cent of control
[7] = target: Cyclin-dependent kinase 1/cyclin B1 (Homo sapiens, UniProt P06493); assay: (§2) Inhibition of CDK1/cyclin B (unknown origin) in presence of [gamma-33P]-ATP […]; assay type: protein-complex assay; settings: read-out: Ki(app)
MV4-11 [8] = assay: Cell cycle arrest in human MV4-11 cells assessed as accumulation at G1 phase at 0.20 uM after 24 hrs by propidium iodide staining based flow cytometry (reference value: 61.01%); assay type: functional
[9] = target: Fibroblast growth factor receptor 1 (Homo sapiens) (UniProt P11362); assay: Inhibition of recombinant human N-terminal GST-tagged FGFR1 (456 to 765 amino acid residues) expressed in baculovirus infected Sf21 insect cells assessed as residual activity at 10 uM; values are per cent of control
MV4-11 [10] = assay: Cell cycle arrest in human MV4-11 cells assessed as accumulation at S phase at 0.04 uM after 24 hrs by propidium iodide staining based flow cytometry (reference value: 19.07%); assay type: functional
MV4-11 [11] = assay: Cell cycle arrest in human MV4-11 cells assessed as accumulation at G1 phase after 24 hrs by propidium iodide staining based flow cytometry; assay type: functional
[12] = target: MAP kinase-interacting serine/threonine-protein kinase 2 (Homo sapiens) (UniProt Q9HBH9); assay: Inhibition of recombinant full-length human N-terminal His6-tagged Mnk2 expressed in baculovirus infected Sf21 insect cells assessed as residual activity at 10 uM; values are per cent of control
[13] = target: Receptor-type tyrosine-protein kinase FLT3 (Homo sapiens) (UniProt P36888); assay: Inhibition of recombinant human N-terminal GST-tagged Flt3 (564 to end amino acid residues) expressed in baculovirus infected Sf21 insect cells assessed as residual activity at 10 uM; values are per cent of control
[14] = target: Dual specificity tyrosine-phosphorylation-regulated kinase 1B (Homo sapiens) (UniProt Q9Y463); assay: Inhibition of DYRK1B (unknown origin) assessed as residual activity at 10 uM; values are per cent of control
[15] = target: Cyclin-dependent kinase 7/ cyclin H (Homo sapiens, UniProt P50613); assay: (§3) Inhibition of CDK7/cyclin H (unknown origin) in presence of [gamma-33P]-ATP […]; assay type: protein-complex assay; settings: read-out: Ki(app)
MV4-11 [16] = assay: Cell cycle arrest in human MV4-11 cells assessed as accumulation at S phase at 0.20 uM after 24 hrs by propidium iodide staining based flow cytometry (reference value: 19.07%); assay type: functional
[17] = target: Dual specificity tyrosine-phosphorylation-regulated kinase 1A (Rattus norvegicus) (UniProt Q63470); assay: Inhibition of recombinant rat N-terminal GST-tagged DYRK1A (1 to 499 amino acid residues) expressed in Escherichia coli assessed as residual activity at 10 uM; values are per cent of control
MV4-11 [18] = assay: Cell cycle arrest in human MV4-11 cells assessed as accumulation at G2/M phase at 0.20 uM after 24 hrs by propidium iodide staining based flow cytometry (reference value: 17.94%); assay type: functional
MV4-11 [19] = assay: Cell cycle arrest in human MV4-11 cells assessed as accumulation at S phase at 0.40 uM after 24 hrs by propidium iodide staining based flow cytometry (reference value: 19.07%); assay type: functional
MV4-11 [20] = assay: Cell cycle arrest in human MV4-11 cells assessed as accumulation at G1 phase at 0.04 uM after 24 hrs by propidium iodide staining based flow cytometry (reference value: 61.01%); assay type: functional
MV4-11 [21] = assay: Cell cycle arrest in human MV4-11 cells assessed as accumulation at sub-G1 phase at 0.40 uM after 24 hrs by propidium iodide staining based flow cytometry (reference value: 1.99%); assay type: functional
[22] = target: Death-associated protein kinase 1 (Homo sapiens) (UniProt P53355); assay: Inhibition of recombinant human N-terminal GST-tagged DAPK1 (1 to 296 amino acid residues) expressed in baculovirus infected Sf21 cells assessed as residual activity at 10 uM; values are per cent of control
Homo sapiens = species on record: Homo sapiens; assay: Inhibition of SGK (unknown origin) assessed as residual activity at 10 uM; values are per cent of control
MV4-11 [23] = assay: Cell cycle arrest in human MV4-11 cells assessed as accumulation at sub-G1 phase at 0.20 uM after 24 hrs by propidium iodide staining based flow cytometry (reference value: 1.99%); assay type: functional
[24] = target: Homeodomain-interacting protein kinase 2 (Homo sapiens) (UniProt Q9H2X6); assay: Inhibition of recombinant human N-terminal His6-tagged HIPK2 (165 to 564 amino acid residues) expressed in baculovirus infected Sf21 insect cells assessed as residual activity at 10 uM; values are per cent of control
MV4-11 [25] = assay: Cell cycle arrest in human MV4-11 cells assessed as accumulation at G1 phase at 0.40 uM after 24 hrs by propidium iodide staining based flow cytometry (reference value: 61.01%); assay type: functional
[26] = target: Dual specificity tyrosine-phosphorylation-regulated kinase 1B (Homo sapiens) (UniProt Q9Y463); assay: Inhibition of DYRK1B (unknown origin) assessed as residual activity at 10 uM
[27] = target: Cyclin-dependent kinase 1/cyclin B1 (Homo sapiens) (UniProt P06493+P14635); assay: as §2; assay type: protein-complex assay
[28] = target: Homeodomain-interacting protein kinase 2 (Homo sapiens) (UniProt Q9H2X6); assay: Inhibition of recombinant human N-terminal His6-tagged HIPK2 (165 to 564 amino acid residues) expressed in baculovirus infected Sf21 insect cells assessed as residual activity at 10 uM
[29] = target: Dual specificity tyrosine-phosphorylation-regulated kinase 1A (Rattus norvegicus) (UniProt Q63470); assay: Inhibition of recombinant rat N-terminal GST-tagged DYRK1A (1 to 499 amino acid residues) expressed in Escherichia coli assessed as residual activity at 10 uM
[30] = target: Cyclin-dependent kinase 7/ cyclin H (Homo sapiens) (UniProt P51946+P50613); assay: as §3; assay type: protein-complex assay

Homeodomain-interacting protein kinase 2 (Homo sapiens), sequence (Q9H2X6 whole entry, looked up, the tested form may be a part): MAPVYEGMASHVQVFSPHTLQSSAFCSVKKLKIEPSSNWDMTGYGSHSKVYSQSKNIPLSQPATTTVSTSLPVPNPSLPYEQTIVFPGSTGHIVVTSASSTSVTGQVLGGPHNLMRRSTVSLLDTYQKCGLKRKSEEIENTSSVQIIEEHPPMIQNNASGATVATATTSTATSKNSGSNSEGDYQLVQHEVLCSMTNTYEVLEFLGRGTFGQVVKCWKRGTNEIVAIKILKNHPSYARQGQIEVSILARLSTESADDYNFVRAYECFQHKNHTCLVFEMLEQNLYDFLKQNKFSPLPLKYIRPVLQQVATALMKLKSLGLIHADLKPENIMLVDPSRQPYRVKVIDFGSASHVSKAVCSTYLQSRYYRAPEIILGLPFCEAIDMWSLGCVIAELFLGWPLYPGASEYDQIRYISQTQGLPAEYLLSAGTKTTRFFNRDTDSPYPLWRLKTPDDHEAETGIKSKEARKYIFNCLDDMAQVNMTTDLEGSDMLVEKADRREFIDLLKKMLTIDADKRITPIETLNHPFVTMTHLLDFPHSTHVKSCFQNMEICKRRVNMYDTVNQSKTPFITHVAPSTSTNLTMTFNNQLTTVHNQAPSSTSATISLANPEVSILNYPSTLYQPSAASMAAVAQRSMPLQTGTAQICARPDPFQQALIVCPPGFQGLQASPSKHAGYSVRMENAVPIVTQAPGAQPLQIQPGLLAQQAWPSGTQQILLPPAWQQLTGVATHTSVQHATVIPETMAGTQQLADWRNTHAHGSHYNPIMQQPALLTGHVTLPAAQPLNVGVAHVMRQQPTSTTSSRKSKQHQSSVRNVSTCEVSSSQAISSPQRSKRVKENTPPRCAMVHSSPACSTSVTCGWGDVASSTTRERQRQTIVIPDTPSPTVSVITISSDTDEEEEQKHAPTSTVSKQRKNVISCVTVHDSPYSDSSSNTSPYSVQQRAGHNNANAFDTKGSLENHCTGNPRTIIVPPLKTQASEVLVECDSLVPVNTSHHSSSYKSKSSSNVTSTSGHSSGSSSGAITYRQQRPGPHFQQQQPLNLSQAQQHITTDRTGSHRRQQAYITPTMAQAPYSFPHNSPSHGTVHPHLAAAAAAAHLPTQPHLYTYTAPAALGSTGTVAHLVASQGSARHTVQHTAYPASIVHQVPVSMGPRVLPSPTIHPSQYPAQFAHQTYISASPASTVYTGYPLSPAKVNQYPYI
Dual specificity tyrosine-phosphorylation-regulated kinase 1B (Homo sapiens), sequence (Q9Y463 whole entry, looked up): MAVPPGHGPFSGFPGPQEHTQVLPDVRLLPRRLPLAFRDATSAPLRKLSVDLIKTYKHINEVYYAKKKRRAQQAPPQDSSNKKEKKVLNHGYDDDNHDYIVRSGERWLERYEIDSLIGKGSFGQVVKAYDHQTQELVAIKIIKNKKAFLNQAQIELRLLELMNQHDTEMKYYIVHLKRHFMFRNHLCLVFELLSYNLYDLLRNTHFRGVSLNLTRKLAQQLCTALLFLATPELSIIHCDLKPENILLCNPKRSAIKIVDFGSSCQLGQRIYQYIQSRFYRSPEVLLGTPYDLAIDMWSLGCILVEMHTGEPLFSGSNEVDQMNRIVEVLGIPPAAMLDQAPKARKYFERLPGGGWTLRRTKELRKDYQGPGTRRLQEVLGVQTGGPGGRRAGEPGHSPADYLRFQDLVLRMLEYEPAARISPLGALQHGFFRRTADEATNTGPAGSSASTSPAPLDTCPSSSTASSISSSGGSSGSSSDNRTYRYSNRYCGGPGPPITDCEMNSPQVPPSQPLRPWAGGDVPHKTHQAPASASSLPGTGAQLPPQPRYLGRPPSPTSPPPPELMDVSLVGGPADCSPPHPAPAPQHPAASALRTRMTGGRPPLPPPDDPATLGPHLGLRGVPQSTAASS
Death-associated protein kinase 1 (Homo sapiens), sequence (P53355 whole entry, looked up, the tested form may be a part): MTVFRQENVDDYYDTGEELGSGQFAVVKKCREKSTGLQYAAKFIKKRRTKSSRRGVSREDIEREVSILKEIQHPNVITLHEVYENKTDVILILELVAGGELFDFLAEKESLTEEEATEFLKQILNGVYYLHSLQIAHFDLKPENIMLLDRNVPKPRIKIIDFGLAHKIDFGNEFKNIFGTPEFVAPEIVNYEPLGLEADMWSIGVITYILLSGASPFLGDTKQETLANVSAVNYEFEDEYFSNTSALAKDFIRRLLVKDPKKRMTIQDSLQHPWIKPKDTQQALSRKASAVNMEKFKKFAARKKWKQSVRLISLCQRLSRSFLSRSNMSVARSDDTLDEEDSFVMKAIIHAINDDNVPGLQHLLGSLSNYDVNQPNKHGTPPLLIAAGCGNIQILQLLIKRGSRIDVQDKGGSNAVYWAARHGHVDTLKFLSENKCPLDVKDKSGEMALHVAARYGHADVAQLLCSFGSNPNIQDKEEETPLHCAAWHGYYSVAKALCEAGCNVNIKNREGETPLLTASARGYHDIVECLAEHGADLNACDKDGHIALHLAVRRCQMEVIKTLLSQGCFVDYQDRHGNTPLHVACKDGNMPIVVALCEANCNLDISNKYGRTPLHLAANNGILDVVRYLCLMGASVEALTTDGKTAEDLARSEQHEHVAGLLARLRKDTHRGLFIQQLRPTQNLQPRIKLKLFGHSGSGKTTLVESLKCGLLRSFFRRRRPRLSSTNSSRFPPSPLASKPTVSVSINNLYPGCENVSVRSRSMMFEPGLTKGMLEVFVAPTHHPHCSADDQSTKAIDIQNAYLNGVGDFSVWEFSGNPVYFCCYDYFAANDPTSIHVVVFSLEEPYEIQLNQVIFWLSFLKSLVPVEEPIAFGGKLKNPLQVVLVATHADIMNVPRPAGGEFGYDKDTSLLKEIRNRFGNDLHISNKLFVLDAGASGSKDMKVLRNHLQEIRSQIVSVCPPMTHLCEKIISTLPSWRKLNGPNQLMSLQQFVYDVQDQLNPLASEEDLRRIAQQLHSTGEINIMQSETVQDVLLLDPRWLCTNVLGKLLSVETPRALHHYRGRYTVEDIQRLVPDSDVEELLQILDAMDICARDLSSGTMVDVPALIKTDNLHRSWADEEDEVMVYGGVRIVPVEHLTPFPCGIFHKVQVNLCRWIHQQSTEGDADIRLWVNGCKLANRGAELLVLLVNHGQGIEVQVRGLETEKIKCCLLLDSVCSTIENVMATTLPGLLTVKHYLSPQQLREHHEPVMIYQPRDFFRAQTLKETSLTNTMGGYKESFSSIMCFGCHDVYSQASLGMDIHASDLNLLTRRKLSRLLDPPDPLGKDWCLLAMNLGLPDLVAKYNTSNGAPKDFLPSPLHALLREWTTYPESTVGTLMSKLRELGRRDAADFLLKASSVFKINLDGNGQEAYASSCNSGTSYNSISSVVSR
Fibroblast growth factor receptor 1 (Homo sapiens), sequence (P11362 22-822 limits assumed): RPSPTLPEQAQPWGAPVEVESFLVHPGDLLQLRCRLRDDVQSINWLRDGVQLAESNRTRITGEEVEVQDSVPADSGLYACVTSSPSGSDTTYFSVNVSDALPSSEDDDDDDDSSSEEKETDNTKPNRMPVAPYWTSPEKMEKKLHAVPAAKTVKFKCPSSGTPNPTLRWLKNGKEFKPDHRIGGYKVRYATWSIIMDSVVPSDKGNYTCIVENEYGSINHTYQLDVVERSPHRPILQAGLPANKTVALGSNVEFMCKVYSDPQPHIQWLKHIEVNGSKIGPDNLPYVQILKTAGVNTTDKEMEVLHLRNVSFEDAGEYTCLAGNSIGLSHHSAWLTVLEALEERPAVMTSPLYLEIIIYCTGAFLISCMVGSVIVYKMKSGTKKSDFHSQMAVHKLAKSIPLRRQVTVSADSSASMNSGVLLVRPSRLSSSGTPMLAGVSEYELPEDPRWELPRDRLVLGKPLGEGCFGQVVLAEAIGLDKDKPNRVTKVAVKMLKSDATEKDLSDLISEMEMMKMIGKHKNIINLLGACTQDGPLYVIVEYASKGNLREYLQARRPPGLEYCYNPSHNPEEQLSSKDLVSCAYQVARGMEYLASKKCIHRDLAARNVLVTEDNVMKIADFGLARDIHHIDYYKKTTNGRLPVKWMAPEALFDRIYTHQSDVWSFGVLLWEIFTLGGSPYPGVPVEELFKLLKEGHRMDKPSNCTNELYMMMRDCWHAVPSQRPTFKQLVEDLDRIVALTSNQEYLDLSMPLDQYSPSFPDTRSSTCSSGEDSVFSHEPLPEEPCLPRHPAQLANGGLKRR
Receptor-type tyrosine-protein kinase FLT3 (Homo sapiens), sequence (P36888 whole entry): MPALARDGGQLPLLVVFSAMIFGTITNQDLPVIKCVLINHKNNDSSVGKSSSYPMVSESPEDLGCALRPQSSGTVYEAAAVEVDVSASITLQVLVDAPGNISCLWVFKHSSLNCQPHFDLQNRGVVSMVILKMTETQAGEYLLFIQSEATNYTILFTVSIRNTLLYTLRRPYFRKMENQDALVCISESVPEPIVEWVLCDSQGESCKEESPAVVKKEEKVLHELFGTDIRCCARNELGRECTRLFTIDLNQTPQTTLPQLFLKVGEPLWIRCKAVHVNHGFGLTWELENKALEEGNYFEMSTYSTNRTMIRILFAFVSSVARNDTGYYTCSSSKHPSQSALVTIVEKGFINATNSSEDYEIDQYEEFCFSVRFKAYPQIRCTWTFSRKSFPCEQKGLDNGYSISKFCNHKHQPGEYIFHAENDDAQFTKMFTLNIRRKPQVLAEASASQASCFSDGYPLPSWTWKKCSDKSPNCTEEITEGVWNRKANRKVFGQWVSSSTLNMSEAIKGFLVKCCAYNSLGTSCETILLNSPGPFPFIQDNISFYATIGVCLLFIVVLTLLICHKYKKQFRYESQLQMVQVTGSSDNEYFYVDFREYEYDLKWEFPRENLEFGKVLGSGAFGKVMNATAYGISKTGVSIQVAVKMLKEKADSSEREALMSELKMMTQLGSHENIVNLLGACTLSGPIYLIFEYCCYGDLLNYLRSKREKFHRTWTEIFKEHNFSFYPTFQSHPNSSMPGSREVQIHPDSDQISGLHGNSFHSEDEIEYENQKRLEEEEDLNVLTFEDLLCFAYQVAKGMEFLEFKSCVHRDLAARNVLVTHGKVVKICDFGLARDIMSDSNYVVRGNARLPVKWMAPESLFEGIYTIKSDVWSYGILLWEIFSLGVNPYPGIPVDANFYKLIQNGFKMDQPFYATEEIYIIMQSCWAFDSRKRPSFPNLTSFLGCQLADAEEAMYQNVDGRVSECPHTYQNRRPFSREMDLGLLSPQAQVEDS

residual activity [1]: < 10% | Ki (CDK2/Cyclin A2): > 5000 nM | GI50 (MDA-MB-453): 70 nM | GI50 (MV4-11 [4]): 23 nM | residual activity [6]: < 10% | Ki [7]: > 5000 nM | residual activity [9]: < 10% | residual activity [12]: < 10% | residual activity [13]: < 10% | residual activity [14]: < 10% | Ki [15]: 1110 nM | residual activity [17]: < 10% | residual activity (Homo sapiens): < 10% | residual activity [24]: < 10%
Structure (SMILES): Cc1nc(NC2CCCC2)sc1-c1ccnc(Nc2ccc(N3CCNCC3)cn2)n1
Activity (MV4-11 [2]): 12.73% | Activity (MV4-11 [3]): 6.3% | Activity (MV4-11 [5]): 4.7% | Activity (MV4-11 [8]): 72.09% | Activity (MV4-11 [10]): 17.01% | Activity (MV4-11 [11]): Dose-dependent effect | Activity (MV4-11 [16]): 13.52% | Activity (MV4-11 [18]): 9.96% | Activity (MV4-11 [19]): 5.9% | Activity (MV4-11 [20]): 64.05% | Activity (MV4-11 [21]): 4.01% | residual activity [22]: < 10% | Activity (MV4-11 [23]): 4.23% | Activity (MV4-11 [25]): 85 - 85.24%

GI50 (MDA-MB-453): 356 nM | GI50 (MV4-11 [4]): 454 nM | inhibition [26]: Active | Ki(app) [27]: inactive | inhibition [28]: Active | inhibition [29]: Active | Ki(app) [30]: inactive
Structure (SMILES): Cc1nc(NC2CCCC2)sc1-c1nc(Nc2ccc(N3CCC(N(C)C)CC3)cn2)ncc1F
